Source: ChEMBL document CHEMBL3259640 (J Med Chem, 2014)
≈ marks a conversion by molar mass, not a printed value. Calls of active or inactive are those of the source. The rule behind the calls is not given here.

How the values were obtained:
Aurora kinase A = Aurora kinase A (Homo sapiens, UniProt O14965); assay: Inhibition of aurora A (unknown origin) assessed as [33P] incorporation in substrate by TopCount microplate scintillation counting analysis
Mus musculus = assay: Toxicity in BALB/c nu/nu mouse xenografted with human MDA-MB-231 cells assessed as body weight loss at 150 mg/kg, po bid for 28 days; format: organism-based; set-up: dose 150 mg/kg, route oral; conditions: in vivo, 672 h
Method in brief: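 Female BALB/c nu/nu mice, 5–8 weeks old, implanted subcutaneously in the right flank with 1 × 10⁷ MDA-MB-231 cells in matrigel. Treatment began at about 100 mm³ tumor volume; 5 mice per group. Dosing for 28 days: IV 20 mg/kg once daily or PO 150 mg/kg twice daily, in 5% DMSO/10% Cremophor in H₂O; vehicle controls included. Body weight and tumor size (caliper) recorded every 2 days.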

[1] = target: T1, Kinetochore protein NDC80 homolog (Homo sapiens) (UniProt O14777); assay: Inhibition of Hec1/Nek2 interaction in human MDA-MB-468 cells assessed as reduction in Hec1 level at 100 nM by western blot analysis; format: cell-based
T1 sequence (whole entry): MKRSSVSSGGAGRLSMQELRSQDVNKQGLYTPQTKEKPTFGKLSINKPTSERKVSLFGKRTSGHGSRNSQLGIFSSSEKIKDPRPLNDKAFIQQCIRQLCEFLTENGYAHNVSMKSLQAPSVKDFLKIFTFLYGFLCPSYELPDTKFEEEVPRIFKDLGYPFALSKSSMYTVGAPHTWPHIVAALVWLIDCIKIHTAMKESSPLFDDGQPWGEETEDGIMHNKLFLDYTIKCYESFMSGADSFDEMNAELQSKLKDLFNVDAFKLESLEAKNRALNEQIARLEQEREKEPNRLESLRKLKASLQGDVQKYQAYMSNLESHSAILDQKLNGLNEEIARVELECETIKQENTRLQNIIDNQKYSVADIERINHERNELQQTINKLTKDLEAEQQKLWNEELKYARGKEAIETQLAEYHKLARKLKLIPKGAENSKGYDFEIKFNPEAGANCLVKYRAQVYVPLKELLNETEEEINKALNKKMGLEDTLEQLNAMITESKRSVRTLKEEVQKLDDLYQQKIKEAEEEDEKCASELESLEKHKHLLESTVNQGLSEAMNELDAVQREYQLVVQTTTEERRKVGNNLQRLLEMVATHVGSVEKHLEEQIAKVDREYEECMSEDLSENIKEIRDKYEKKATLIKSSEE
Method in brief: (§1)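 MDA-MB-468 cells treated with compound at 100 nM, with or without MG132 at 500 nM. Lysates made in SDS sample buffer, run on SDS-PAGE and blotted to PVDF. Primary antibodies applied in 3% BSA-TBST, with HRP secondaries and enhanced chemiluminescence detection for Hec1 and Nek2.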

MDA-MB-231 = assay: Antitumor activity against human MDA-MB-231 cells xenografted in BALB/c nu/nu mouse assessed as tumor volume at 20 mg/kg, iv qd for 28 days relative to control; format: functional
Method in brief: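 Female BALB/c nu/nu mice, 5–8 weeks old, implanted subcutaneously in the right flank with 1 × 10⁷ MDA-MB-231 cells in matrigel. Dosing began at about 100 mm³ mean tumour volume; 5 mice/group. Arms: vehicle (5% DMSO, 10% Cremophor in water) IV once daily, 20 mg/kg IV once daily, or 150 mg/kg PO twice daily, for 28 days. Caliper volumes and body weight every 2 days; T/C on day 28.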

U-937 = assay: Growth inhibition of human U937 cells; format: functional
[2] = Oral bioavailability in Sprague-Dawley rat at 20 mg/kg compound formulated with 5% DMSO, 10% cremophor and 85% water by LC-MS/MS analysis; format: ADME, organism-based; conditions: in vivo
[3] = target: Platelet-derived growth factor receptor beta (Homo sapiens, UniProt P09619); assay: Inhibition of PDGFR-beta (unknown origin) assessed as [33P] incorporation in substrate by TopCount microplate scintillation counting analysis
[4] = Half life in rat liver microsomes at 1 uM by LC-MS/MS analysis; format: ADME
[5] = Solubility of the compound in phosphate buffered saline containing 1% DMSO at pH 7.4 after 2 hrs by HPLC analysis; format: physicochemical
[6] = target: Serine/threonine-protein kinase Chk2 (Homo sapiens, UniProt O96017); assay: Inhibition of CHK2 (unknown origin) assessed as [33P] incorporation in substrate by TopCount microplate scintillation counting analysis
[7] = target: T1, Kinetochore protein NDC80 homolog (Homo sapiens); assay: Inhibition of Hec1/Nek2 interaction in human MDA-MB-468 cells assessed as induction of Nek2 degradation at 100 nM by western blot analysis; format: cell-based; method in brief: as §1
Aurora kinase B = Aurora kinase B (Homo sapiens, UniProt Q96GD4); assay: Inhibition of aurora B (unknown origin) assessed as [33P] incorporation in substrate by TopCount microplate scintillation counting analysis
[8] = Growth inhibition of human PLC/PRF/5 cells; format: functional
[9] = Volume of distribution in Sprague-Dawley rat at 2 mg/kg, iv compound formulated with 5% DMSO, 10% cremophor and 85% water by LC-MS/MS analysis; format: ADME, organism-based; set-up: dose 2 mg/kg, route intravenous; conditions: in vivo
Method in brief: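 Male Sprague–Dawley rats, n = 3. Blood drawn by preimplanted catheter over 24 h; plasma separated at 4 °C and deproteinated with acetonitrile. Drug measured by LC–MS/MS; parameters obtained by noncompartmental analysis.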

[10] = target: Serine/threonine-protein kinase Nek2 (Homo sapiens, UniProt P51955); assay: Inhibition of Nek2 (unknown origin)
[11] = target: Serine/threonine-protein kinase Chk1 (Homo sapiens, UniProt O14757); assay: Inhibition of CHK1 (unknown origin) assessed as [33P] incorporation in substrate by TopCount microplate scintillation counting analysis
MDA-MB-468 [12] = assay: Growth inhibition of human MDA-MB-468 cells; format: functional
MDA-MB-468 [13] = assay: Antiproliferative activity against human MDA-MB-468 cells assessed as cell viability after 96 hrs by CellTiter96 assay; format: functional, cell-based; conditions: MDA-MB-468, 96 h
HepG2 = assay: Growth inhibition of human HepG2 cells; format: functional
COLO 205 = assay: Growth inhibition of human COLO205 cells; format: functional
HCT-116 = assay: Growth inhibition of human HCT116 cells; format: functional
[14] = Growth inhibition of human WI38 cells; format: cell-based; conditions: WI-38 cells
K562 = assay: Growth inhibition of human K562 cells; format: functional
[15] = AUC in Sprague-Dawley rat at 2 mg/kg, iv compound formulated with 5% DMSO, 10% cremophor and 85% water by LC-MS/MS analysis; format: ADME, organism-based; set-up: dose 2 mg/kg, route intravenous; conditions: plasma
[16] = target: Vascular endothelial growth factor receptor 2 (Homo sapiens, UniProt P35968); assay: Inhibition of VEGFR2 (unknown origin) assessed as [33P] incorporation in substrate by TopCount microplate scintillation counting analysis
MDA-MB-468 [17] = assay: Induction of mitotic abnormalities in human MDA-MB-468 cells assessed as proportion of cells displaying chromosomal misalignment at 10 nM after 48 hrs by immunofluorescent staining based microscopy (reference value: 21.4%); format: functional

Sequence of Aurora kinase B (Q96GD4 whole entry): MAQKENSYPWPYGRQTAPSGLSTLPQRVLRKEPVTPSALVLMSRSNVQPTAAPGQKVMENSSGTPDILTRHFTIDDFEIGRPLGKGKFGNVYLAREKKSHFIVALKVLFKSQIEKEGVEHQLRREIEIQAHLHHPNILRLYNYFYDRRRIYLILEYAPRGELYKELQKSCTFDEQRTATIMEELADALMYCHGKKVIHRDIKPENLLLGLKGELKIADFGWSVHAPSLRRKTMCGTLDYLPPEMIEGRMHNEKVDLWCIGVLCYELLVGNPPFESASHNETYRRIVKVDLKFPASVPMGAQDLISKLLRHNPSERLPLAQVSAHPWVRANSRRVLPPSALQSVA
Sequence of Vascular endothelial growth factor receptor 2 (P35968 whole entry): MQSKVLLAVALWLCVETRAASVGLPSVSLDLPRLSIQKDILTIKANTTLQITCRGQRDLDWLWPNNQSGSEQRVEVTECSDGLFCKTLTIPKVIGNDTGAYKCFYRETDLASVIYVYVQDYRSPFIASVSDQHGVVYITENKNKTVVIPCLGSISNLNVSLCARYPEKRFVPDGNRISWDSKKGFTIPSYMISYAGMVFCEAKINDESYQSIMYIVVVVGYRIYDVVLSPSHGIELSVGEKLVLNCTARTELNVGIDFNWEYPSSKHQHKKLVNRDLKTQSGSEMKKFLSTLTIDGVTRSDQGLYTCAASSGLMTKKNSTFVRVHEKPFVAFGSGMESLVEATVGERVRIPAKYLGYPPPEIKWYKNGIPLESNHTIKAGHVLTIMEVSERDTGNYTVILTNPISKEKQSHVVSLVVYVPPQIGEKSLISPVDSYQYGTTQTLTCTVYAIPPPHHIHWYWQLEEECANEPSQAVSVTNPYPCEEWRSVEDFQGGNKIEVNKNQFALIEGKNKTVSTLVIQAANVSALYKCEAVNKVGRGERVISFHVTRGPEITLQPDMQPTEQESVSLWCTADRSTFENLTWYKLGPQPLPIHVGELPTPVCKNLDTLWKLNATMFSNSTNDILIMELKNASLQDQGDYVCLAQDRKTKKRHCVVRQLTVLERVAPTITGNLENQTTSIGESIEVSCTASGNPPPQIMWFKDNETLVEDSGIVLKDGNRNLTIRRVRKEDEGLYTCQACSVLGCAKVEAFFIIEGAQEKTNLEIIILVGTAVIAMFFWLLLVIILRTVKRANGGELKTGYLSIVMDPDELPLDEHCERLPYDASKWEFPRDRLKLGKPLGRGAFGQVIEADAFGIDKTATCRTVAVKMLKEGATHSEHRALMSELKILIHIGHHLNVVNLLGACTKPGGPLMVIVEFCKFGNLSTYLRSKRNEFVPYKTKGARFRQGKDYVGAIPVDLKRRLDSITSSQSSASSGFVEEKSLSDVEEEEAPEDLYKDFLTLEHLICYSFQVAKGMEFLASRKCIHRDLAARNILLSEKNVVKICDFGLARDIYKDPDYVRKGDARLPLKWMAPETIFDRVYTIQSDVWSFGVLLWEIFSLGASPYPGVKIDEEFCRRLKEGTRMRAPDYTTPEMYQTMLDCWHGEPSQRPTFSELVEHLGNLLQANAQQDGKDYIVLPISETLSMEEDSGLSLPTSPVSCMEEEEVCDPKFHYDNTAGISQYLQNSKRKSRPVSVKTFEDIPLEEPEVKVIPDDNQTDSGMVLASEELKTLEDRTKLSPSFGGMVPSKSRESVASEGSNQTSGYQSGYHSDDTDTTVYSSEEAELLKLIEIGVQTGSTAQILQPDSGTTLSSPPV
Sequence of Aurora kinase A (O14965 whole entry): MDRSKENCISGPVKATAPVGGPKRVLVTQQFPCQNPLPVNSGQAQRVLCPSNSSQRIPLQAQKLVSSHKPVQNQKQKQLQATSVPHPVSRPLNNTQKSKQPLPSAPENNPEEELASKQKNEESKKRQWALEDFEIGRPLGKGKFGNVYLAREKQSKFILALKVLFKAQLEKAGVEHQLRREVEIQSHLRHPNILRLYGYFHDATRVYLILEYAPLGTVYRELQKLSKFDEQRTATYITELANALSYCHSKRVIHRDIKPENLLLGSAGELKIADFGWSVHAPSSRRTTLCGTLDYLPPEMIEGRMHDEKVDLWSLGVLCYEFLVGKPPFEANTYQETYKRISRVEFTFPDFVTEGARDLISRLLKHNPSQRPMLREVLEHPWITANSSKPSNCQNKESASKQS
Sequence of Serine/threonine-protein kinase Chk1 (O14757 whole entry): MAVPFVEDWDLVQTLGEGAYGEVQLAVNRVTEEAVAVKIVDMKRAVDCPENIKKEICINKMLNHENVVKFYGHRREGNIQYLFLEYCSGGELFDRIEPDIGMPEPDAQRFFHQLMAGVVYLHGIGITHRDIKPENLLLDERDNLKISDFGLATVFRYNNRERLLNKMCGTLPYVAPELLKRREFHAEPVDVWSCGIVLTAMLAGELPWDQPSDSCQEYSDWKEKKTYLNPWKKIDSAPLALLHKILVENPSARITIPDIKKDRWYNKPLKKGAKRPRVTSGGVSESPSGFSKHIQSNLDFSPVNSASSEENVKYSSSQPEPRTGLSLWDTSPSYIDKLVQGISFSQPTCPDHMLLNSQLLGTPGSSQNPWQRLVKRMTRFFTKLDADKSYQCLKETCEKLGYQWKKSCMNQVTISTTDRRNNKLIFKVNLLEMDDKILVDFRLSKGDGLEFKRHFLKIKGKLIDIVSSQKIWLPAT
Sequence of Serine/threonine-protein kinase Chk2 (O96017 whole entry): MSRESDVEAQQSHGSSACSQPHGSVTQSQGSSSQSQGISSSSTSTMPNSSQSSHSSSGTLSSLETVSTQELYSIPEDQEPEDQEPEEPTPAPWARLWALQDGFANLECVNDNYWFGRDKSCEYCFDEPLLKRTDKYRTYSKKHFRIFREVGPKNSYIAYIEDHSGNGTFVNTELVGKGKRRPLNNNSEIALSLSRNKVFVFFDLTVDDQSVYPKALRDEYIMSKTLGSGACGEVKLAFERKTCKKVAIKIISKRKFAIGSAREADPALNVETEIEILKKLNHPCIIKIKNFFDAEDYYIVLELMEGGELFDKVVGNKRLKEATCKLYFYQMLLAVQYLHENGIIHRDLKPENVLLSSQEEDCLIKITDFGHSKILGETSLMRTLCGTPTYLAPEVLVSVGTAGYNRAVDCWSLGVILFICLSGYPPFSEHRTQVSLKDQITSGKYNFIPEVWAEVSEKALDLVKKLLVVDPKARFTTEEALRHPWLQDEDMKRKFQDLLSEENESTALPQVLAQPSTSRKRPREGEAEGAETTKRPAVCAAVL
Sequence of Platelet-derived growth factor receptor beta (P09619 whole entry): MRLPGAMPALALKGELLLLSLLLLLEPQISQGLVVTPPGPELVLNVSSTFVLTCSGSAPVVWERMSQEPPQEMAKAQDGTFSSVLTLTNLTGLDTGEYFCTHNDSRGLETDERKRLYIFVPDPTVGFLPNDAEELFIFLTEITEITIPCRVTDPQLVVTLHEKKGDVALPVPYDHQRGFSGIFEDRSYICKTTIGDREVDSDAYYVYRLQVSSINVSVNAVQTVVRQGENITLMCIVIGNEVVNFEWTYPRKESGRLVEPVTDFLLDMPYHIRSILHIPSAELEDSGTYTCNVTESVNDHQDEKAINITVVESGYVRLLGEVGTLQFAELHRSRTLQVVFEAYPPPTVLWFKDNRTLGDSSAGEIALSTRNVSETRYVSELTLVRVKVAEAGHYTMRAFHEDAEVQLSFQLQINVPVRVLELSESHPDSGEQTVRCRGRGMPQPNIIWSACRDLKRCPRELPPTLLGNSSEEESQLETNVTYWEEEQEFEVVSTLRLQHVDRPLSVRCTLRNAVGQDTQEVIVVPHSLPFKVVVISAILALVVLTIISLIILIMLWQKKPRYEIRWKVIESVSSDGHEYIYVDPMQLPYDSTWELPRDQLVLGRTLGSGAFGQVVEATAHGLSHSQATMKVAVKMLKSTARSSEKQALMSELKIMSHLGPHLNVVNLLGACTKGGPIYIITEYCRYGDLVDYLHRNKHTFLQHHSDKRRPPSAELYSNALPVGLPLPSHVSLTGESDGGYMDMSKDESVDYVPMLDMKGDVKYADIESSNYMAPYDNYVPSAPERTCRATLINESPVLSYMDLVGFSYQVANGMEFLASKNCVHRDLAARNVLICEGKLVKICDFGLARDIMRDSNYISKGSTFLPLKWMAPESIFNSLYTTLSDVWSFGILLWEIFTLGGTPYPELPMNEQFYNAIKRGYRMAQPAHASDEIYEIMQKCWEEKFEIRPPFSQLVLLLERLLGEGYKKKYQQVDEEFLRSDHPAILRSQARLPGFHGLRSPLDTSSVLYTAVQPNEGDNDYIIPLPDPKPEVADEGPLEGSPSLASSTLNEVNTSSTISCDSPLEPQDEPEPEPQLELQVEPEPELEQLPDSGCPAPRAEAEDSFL
Sequence of Serine/threonine-protein kinase Nek2 (P51955 whole entry): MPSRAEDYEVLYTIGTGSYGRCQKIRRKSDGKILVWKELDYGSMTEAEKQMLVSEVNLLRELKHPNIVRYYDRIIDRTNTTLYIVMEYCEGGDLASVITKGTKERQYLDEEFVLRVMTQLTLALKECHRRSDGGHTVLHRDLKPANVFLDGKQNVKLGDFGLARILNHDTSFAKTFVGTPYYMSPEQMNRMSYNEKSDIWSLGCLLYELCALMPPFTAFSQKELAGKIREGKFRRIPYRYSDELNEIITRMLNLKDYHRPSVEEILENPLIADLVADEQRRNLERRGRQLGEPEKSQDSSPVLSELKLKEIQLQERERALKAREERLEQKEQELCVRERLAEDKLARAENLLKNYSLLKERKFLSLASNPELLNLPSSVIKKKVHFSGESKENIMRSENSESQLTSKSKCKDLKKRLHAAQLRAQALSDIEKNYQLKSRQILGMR

IC50 (Aurora kinase A): > 10000 nM
inhibition [1]: Active
GI50 (U-937): 29.6 nM
bioavailability [2]: 22.7%
IC50 [3]: > 10000 nM
half-life at 1 µM [4]: 5.67 h
solubility kinetic at 2 h [5]: 0.19 µM (≈ 0.0854 µg/mL)
IC50 [6]: > 10000 nM
Activity [7]: Active
IC50 (Aurora kinase B): > 10000 nM
Vd [9]: 0.948 L/kg
IC50 [10]: > 10000 nM
IC50 [11]: > 10000 nM
GI50 (MDA-MB-468 [12]): 29.6 nM
IC50 (MDA-MB-468 [13]): 40 nM
GI50 (HepG2): 191 nM
GI50 (COLO 205): 35.4 nM
GI50 (HCT-116): 34.1 nM
GI50 (K562): 56.2 nM
AUC [15]: 64.9 µM·h
IC50 [16]: > 10000 nM
SMILES: COc1ccc(Oc2cc(C)c(-c3csc(NC(=O)c4ccnc(F)c4)n3)c(C)c2)cc1
Activity (Mus musculus): < 5%
T/C (MDA-MB-231): 32%
GI50 [8]: 79.6 nM
GI50 [14]: > 9000 nM
Activity (MDA-MB-468 [17]): 23.9%
